According to ChEMBL document CHEMBL1135439, “Imidazo[2,1-i]purin-5-ones and related tricyclic water-soluble purine derivatives: potent A(2A)- and A(3)-adenosine receptor antagonists” (J Med Chem, 2002):
Converted amounts (≈) assume the structure as drawn.

What was measured:
Adenosine receptor A1 [1] = molecular target: T1, Adenosine receptor A1 (Rattus norvegicus, UniProt P25099); type: cell membranes, Brain
T1 sequence (P25099 whole entry): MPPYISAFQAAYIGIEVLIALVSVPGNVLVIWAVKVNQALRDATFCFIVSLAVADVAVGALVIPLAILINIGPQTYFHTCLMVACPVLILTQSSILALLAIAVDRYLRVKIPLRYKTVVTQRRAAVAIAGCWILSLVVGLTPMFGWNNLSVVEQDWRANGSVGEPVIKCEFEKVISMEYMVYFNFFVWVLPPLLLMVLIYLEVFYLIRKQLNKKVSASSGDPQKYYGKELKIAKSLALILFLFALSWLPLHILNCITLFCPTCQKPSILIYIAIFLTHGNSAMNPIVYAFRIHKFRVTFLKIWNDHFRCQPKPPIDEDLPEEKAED

Adenosine receptor A2a [2] = molecular target: T2, Adenosine receptor A2a (Rattus norvegicus, UniProt P30543); assay: Binding affinity to the adenosine A2A receptor by displacement of [3H]CGS-21680 in rat brain striatal membrane; type: cell membranes
T2 sequence (P30543 whole entry): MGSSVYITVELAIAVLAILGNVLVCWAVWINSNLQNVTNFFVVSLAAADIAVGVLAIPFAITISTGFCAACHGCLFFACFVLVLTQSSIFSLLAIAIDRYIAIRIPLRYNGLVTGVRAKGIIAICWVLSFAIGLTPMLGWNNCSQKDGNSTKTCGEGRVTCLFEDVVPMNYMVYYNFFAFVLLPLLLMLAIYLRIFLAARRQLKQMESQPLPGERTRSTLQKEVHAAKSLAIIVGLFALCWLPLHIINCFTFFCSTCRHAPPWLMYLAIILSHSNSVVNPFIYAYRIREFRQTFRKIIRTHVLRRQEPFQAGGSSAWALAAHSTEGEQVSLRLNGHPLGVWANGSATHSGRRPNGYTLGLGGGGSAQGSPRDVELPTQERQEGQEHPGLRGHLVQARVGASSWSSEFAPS

[3] = Water solubility was determined.; type: ADME
Procedure, shortened: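 A saturated aqueous solution was prepared and the undissolved residue filtered off. The filtrate was diluted with water and its UV absorbance read at λmax. Concentration was calculated from a previously determined calibration curve for each compound.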

[4] = molecular target: T3, Adenosine receptor A3 (Homo sapiens) (UniProt P0DMS8); assay: Percent displacement against human Adenosine A3 receptor expressed in HEK293 cells by displacing [125I]AB-MECA at 10 uM; type: cell-based
T3 sequence (whole entry): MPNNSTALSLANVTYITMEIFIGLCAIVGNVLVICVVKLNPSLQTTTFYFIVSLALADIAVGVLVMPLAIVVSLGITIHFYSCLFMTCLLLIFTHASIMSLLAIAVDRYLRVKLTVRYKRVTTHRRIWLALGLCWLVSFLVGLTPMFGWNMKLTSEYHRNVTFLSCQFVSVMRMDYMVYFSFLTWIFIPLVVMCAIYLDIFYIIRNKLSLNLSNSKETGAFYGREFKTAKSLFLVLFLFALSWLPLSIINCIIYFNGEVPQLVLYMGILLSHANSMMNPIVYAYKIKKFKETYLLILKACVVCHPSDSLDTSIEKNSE

Adenosine receptor A3 = molecular target: T4, Adenosine receptor A3 (Homo sapiens, UniProt P0DMS8); assay: Binding affinity against human recombinant Adenosine A3 receptor stably expressed in HEK293 cells by displacing [125I]AB-MECA radioligand; type: cell-based
T4 sequence (P0DMS8 whole entry): T3 sequence (whole entry)

[5] = Water solubility of the compound; type: ADME; settings: read-out: S
Adenosine receptor A2a [6] = molecular target: T2, Adenosine receptor A2a; assay: (§1) Inhibition against A2A-Adenosine Receptor of rat PC12 cell membranes (functional antagonist activity); type: cell-based, PC-12
Procedure, shortened: (§2)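 Adenylate cyclase assay measuring antagonism of NECA-stimulated AC in rat PC12 membranes (A2A) or NIH 3T3 fibroblast membranes (A2B). KB was obtained from the Schild equation, using the ratio of NECA EC50 values with and without antagonist.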

Adenosine receptor A2b = molecular target: T5, Adenosine receptor A2b (Mus musculus, UniProt Q60614); assay: (§3) Inhibition against A2B-Adenosine Receptor in mouse NIH 3T3 fibroblast cell membranes (functional antagonist activity); type: cell-based
T5 sequence (Q60614 whole entry): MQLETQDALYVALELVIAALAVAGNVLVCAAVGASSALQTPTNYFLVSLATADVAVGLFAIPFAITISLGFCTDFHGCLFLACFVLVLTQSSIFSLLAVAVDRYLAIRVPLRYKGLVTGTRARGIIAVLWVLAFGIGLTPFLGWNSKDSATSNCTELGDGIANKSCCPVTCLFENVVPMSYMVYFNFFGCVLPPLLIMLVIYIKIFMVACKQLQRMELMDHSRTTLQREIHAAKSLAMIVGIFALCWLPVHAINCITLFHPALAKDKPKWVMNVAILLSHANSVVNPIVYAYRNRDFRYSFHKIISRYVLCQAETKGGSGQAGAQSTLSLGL
Procedure, shortened: as §2

Adenosine receptor A1 [7] = molecular target: T1, Adenosine receptor A1; assay: (§4) Inhibition against Adenosine A1 receptor of rat fat cell membranes (functional antagonist activity)
Procedure, shortened: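 Adenylate cyclase assay in rat fat cell membranes measuring antagonism of R-PIA-elicited AC inhibition. KB was obtained from the Schild equation, using the ratio of R-PIA IC50 values with and without antagonist.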

[8] = molecular target: Adenosine receptor A2a (Rattus norvegicus) (UniProt P30543); assay: as §1; type: cell-based; settings: PC-12
Chain of Adenosine receptor A2a (Rattus norvegicus) (P30543 whole entry): as the sequence (P30543 whole entry) above

[9] = molecular target: T6, Adenosine receptor A2b (Mus musculus) (UniProt Q60614); assay: as §3; type: cell-based
T6 sequence (whole entry): T5 sequence (Q60614 whole entry)
Procedure, shortened: as §2

[10] = molecular target: T7, Adenosine receptor A1 (Rattus norvegicus) (UniProt P25099); assay: as §4
T7 sequence (whole entry): T1 sequence (P25099 whole entry)

[11] = molecular target: Adenosine receptor A2a (Rattus norvegicus) (UniProt P30543); assay: Binding affinity against Adenosine A2A receptor by displacement of [3H]CGS-21680 radioligand in rat brain striatal membrane at 30 uM; type: cell membranes
Procedure, shortened: (§5)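 Single-concentration inhibition of [3H]CGS21680 binding to rat striatal membrane A2A receptors, reported as percent displacement at the stated test concentration. Nonspecific binding was defined with 20 μM 2-chloroadenosine.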

[12] = molecular target: T7, Adenosine receptor A1 (Rattus norvegicus); assay: Percent displacement of [3H]CHA from Adenosine A1 receptor of rat brain cortical membrane at 3 uM
Procedure, shortened: (§6)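 Single-concentration inhibition of [3H]CHA binding to rat cerebral cortical membrane A1 receptors, reported as percent displacement at the stated test concentration. Nonspecific binding was determined with 10 μM 2-chloroadenosine.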

[13] = molecular target: T7, Adenosine receptor A1 (Rattus norvegicus); assay: Percent displacement of [3H]CHA from Adenosine A1 receptor of rat brain cortical membrane at 30 uM
Procedure, shortened: as §6

[14] = molecular target: T3, Adenosine receptor A3 (Homo sapiens); assay: Percent displacement against human recombinant Adenosine A3 receptor expressed in HEK293 cells by displacing [125I]AB-MECA at 100 uM; type: cell-based
[15] = molecular target: T7, Adenosine receptor A1 (Rattus norvegicus); assay: Percent displacement of [3H]CHA from Adenosine A1 receptor of rat brain cortical membrane at 250 uM
Procedure, shortened: as §6

[16] = molecular target: T6, Adenosine receptor A2b (Mus musculus); assay: Inhibition against A2B-Adenosine Receptor in mouse NIH 3T3 fibroblast cell membranes; type: cell-based
Procedure, shortened: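 Functional adenylate cyclase assay in NIH 3T3 fibroblast cell membranes: test compounds antagonize NECA-induced stimulation of AC (cAMP accumulation). K_B is calculated with the Schild equation from the ratio of NECA EC50 values with and without antagonist.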

[17] = molecular target: Adenosine receptor A2a (Rattus norvegicus) (UniProt P30543); assay: Percent displacement of [3H]CGS-21680 from Adenosine A2A receptor of rat brain striatal membrane at 30 uM
Procedure, shortened: as §5

[18] = molecular target: T7, Adenosine receptor A1 (Rattus norvegicus); assay: Percent displacement of [3H]CHA from Adenosine A1 receptor of rat brain cortical membrane at 10 uM
Procedure, shortened: as §6

SMILES	Ki (Adenosine receptor A1 [1]) [µM]	Ki (Adenosine receptor A2a [2]) [µM]	other results
CN1C(=O)N2CCCCN=C2c2c1ncn2C	19.8	18.5	
CN1C(=O)N2CCN=C2c2c1ncn2C	79.6	20.7	solubility [3]: 1210 mM (≈ 248000 µg/mL); Displacement [4]: 40%
C[C@H]1CN=C2c3c(ncn3C)N(C)C(=O)N21	70	12	
CC[C@@H]1CN2C(=O)N(C)c3nc(-c4ccccc4)n(C)c3C2=N1	17.5	36.3	
C[C@@H]1CN=C2c3c(ncn3C)N(C)C(=O)N21	23	50.4	
CC[C@H]1CN2C(=O)N(C)c3nc(-c4ccccc4)n(C)c3C2=N1	4.7	16.2	
CN1C(=O)N2CCCN=C2c2c1ncn2C	43.2	28.5	
CN1C(=O)N2CCN=C2c2c1nc(-c1ccccc1)n2C	9.7	20.3	Ki (Adenosine receptor A3): 3.33 µM; solubility [5]: 1.45 mM (≈ 408 µg/mL)
CC[C@@H]1CN2C(=O)N(C)c3ncn(C)c3C2=N1	75.5	28.3	
CCC1CN2C(=O)N(C)c3nc(-c4ccccc4)n(C)c3C2=N1 (configuration not stated)	6.1	19.2	Displacement [4]: 17%
Cn1c(=O)c2c(nc(/C=C/c3ccccc3)n2C)n(C)c1=O			solubility [5]: 0.0028 mM (≈ 0.83 µg/mL)
Cn1c(-c2ccccc2)nc2c1C1=NCCN1C(=O)N2	1.83	11.9	KB (Adenosine receptor A2a [6]): 17.2 µM; KB (Adenosine receptor A2b): 7 µM; KB (Adenosine receptor A1 [7]): 500 nM; Ki (Adenosine receptor A3): 0.047 µM
Cn1c(=O)c2c(nc(-c3ccccc3)n2C)n(C)c1=O			solubility [5]: 0.487 mM (≈ 132 µg/mL)
CN1C(=O)N2CCCCC/N=C\2c2c1ncn2C	60.3	51	
CN1C(=O)N2CCCN=C2c2c1nc(Cl)n2C	10.5	11.9	
Cn1c(=O)[nH]c2nc(-c3ccccc3)n(C)c2c1=O			Kb [8]: 5.7 µM; Kb [9]: 5.2 µM; Kb [10]: 0.32 µM
C[C@@H]1CN2C(=O)N(C)c3ncn(C)c3C2=N1			Displacement [11]: 12%; Displacement [12]: 14%
Cn1cnc2c1C1=NCCN1C(=O)N2Cc1ccccc1		16.1	Displacement [13]: 24%

SMILES	Ki (Adenosine receptor A1 [1]) [µM]	Ki (Adenosine receptor A2a [2]) [µM]	other results
Cn1cnc2c1C1=NCCN1C(=O)N2	65.5	40.9	
Cn1c(=O)c2[nH]c(-c3ccccc3)nc2n(C)c1=O [8-PHENYL THEOPHYLLINE]		0.83	
CCC1CN2C(=O)N(C)c3ncn(C)c3C2=N1 (configuration not stated)		16.2	Displacement [14]: 28%; Displacement [15]: 46%
CC[C@H]1CN2C(=O)N(C)c3[nH]c(/C=C/c4ccccc4)nc3C2=N1	0.73	0.67	
CC[C@@H]1CN2C(=O)N(C)c3nc(-c4ccccc4)[nH]c3C2=N1	0.44	2.1	Kb [8]: 2.5 µM; Kb [9]: 2.1 µM; Kb [10]: 0.43 µM
CC[C@H]1CN2C(=O)N(C)c3[nH]c(-c4ccccc4)nc3C2=N1	0.115	3.33	Kb [8]: 4.3 µM; Kb [9]: 7.6 µM; Kb [10]: 0.063 µM
CC[C@H]1CN2C(=O)N(C)c3ncn(C)c3C2=N1		10.9	Displacement [15]: 50%
CC[C@@H]1CN2C(=O)N(C)c3[nH]c(/C=C/c4ccccc4)nc3C2=N1	0.95	0.89	Ki (Adenosine receptor A3): 0.64 µM
Cn1c(=O)c2nc(/C=C/c3ccccc3)[nH]c2n(C)c1=O			solubility [5]: 0.00022 mM (≈ 0.0621 µg/mL)
CCCn1c(=O)[nH]c(=O)c2nc[nH]c21			Kb [16]: 18 µM
CCC1CN2C(=O)N(C)c3[nH]c(-c4ccccc4)nc3C2=N1 (configuration not stated)	0.265	3.1	
Cn1c(=O)c2[nH]cnc2n(C)c1=O.O [THEOPHYLLINE]			Kb [16]: 16 µM; solubility [5]: 44.4 mM
Cn1c(=O)c2c(ncn2C)n(C)c1=O			Kb [9]: 25 µM
CC[C@H]1CN2C(=O)N(C)c3nc(/C=C/c4ccccc4)n(C)c3C2=N1	14.9	0.424	Kb [8]: 1 µM; Kb [9]: 3.7 µM; Ki (Adenosine receptor A3): 30.6 µM; Kb [10]: 33 µM
CC[C@@H]1CN2C(=O)N(C)c3nc(/C=C/c4ccccc4)n(C)c3C2=N1	21.7	0.547	Ki (Adenosine receptor A3): 1.7 µM
C[C@H]1CN2C(=O)N(C)c3ncn(C)c3C2=N1			Displacement [17]: 46%; Displacement [18]: 10%
CC1CN=C2c3c(ncn3C)N(C)C(=O)N21 (configuration not stated)	59	64.6	
